# High-throughput results as filed in PubChem BioAssay.
# Wee1 stabilizer: blocks degradation of human Wee1 kinase. reporter increase, % at 5 µM. AID 1321. 220,000 tested, 1.2% active. HeLa Luc-Wee1K328M stability, luciferase luminescence; 100% = proteasome inhibitor MG132 effect;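 active = activation above the mean of all tested compounds plus 3 SD, set per screening run, cut at about 8.8% in these data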;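 also: cells exposed to compound for 20 h before luminescence read; 0% = DMSO alone and 100% = MG132 at 30 µM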
# PKD1 kinase inh: PKD1 (human) kinase inhibition; inhibition, % (no concentration beside the values); Q15139; 200,000 tested, 0.056% active; PKD1 kinase fluorescence polarization assay; in the data active = inhibition above about 50%
# FLuc stim CS: firefly luciferase counter-screen for stimulation assays. P08659. ATPlite luciferase biochemical, luminescence, 10 min; 0 = ATP-free wells, 1 = DMSO control. activation factor at 10 µM. 200,000 tested, under 10 active. AID 1027;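 active = luciferase activation factor, scaled between plate controls, of at least 2 with compound at 10 µM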
# Target sequence (P08659 whole entry, looked up): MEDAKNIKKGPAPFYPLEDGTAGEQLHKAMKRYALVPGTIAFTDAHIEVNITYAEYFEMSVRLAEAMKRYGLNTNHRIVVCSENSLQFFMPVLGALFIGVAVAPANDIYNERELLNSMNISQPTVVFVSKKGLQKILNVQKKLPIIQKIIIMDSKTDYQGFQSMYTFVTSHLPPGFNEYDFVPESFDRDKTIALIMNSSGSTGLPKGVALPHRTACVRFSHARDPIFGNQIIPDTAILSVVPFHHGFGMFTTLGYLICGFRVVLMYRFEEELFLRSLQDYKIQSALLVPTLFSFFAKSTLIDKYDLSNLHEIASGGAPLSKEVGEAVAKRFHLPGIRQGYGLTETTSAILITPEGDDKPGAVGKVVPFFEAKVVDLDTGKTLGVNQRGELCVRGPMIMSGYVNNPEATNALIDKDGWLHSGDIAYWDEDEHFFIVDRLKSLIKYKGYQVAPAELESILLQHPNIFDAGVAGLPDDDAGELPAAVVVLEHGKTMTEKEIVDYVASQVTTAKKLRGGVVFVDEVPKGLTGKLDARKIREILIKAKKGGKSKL
#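 System: cell-free luciferase reagent; medium: PBS as buffer for the ATP substrate; doses: test compounds dosed from 2 mM stocks in 100% DMSO; incubation: 10 min, room temperature; measured by: luminescence from luciferase reaction; read-out: luciferase activation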
# TRAIL sens C8: sensitizes caspase-8 expressing cells to TRAIL; 360,000 tested, 1% active; AID 624354; inhibition (viability loss, TRAIL sensitization), % at 10 µM; NB7+C8 cells + TRAIL, ATPlite viability luminescence;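 active = compounds causing at least 50% loss of cell viability in the single-dose screen, relative to plate controls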
# FLuc inh counter: Photinus pyralis luciferase inhibition counter-screen. 200,000 tested, 1.5% active. ATPLite firefly luciferase biochemical luminescence, 10 min. inhibition, % at 10 µM. AID 1006. P08659;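 active = inhibition above about 50% when tested at 10 µM, limit read from the data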
# PPC-1+TRAIL kill: PPC-1 cancer cell killing with TRAIL present | PPC-1 cells + TRAIL, ATPLite viability luminescence | 220,000 tested, 0.41% active | cell killing (% activity), % at 4 µM or 5 µM | AID 1443;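 active = cell killing above 50% in the first pass at 4 µM, then a duplicate retest at 5 µM averaging 50% or more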;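 also: plate controls were cells with TRAIL plus DMSO for no effect and medium-only wells lacking cells for full effect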
# * = called active by the depositor; · = not tested or not shown. This is a sample that favours compounds with a hit; in the whole collection about 2.2% have one here.
SMILES,Wee1 stabilizer,PKD1 kinase inh,FLuc stim CS,TRAIL sens C8,FLuc inh counter,PPC-1+TRAIL kill
C#CCOCCOCCOCCNc1nc(N2CCN(C(=O)[C@H]([C@@H](C)CC)n3cc([C@@H](N)CO)nn3)CC2)nc(N2CCN(C(=O)[C@H](CCCCN)n3cc([C@@H](N)CO)nn3)CC2)n1,·,·,·,-5,·,·
Cc1cc(NC(=O)C2CCCC2)nc2c1c(=O)oc1ccccc12,-2,-2,1.1,71*,-6,-12
CCOC(=O)c1sc2nc3c(SCC(=O)O)cc(C(=O)c4ccccc4O)cn3c(=O)c2c1C,-1,-5,0.2,53*,79*,21
CN(C1CCCCC1)C(CNS(=O)(=O)c1ccc(Cl)cc1)c1ccccc1 (configuration not stated),·,·,·,8,·,·
COc1cccc(NC(=O)CN(C)C(=O)c2cc(-c3ccccc3)nn2-c2ccccc2)c1,·,·,·,-12,·,·
C[C@@H]1C[C@@H]2OC(=O)[C@]3(C)[C@H]2[C@@H](OC3(C)O)[C@]2(C)C(=O)C=C[C@H]12 (some centres not stated),·,·,·,2,·,2
COc1ccc(N2CC(NC(=O)c3ccc4ccccc4c3)CC2=O)cc1OC (configuration not stated),·,·,·,-9,·,·
CC1CCCC(C)N1C(=O)COC(=O)CNC(=O)c1sc2ccccc2c1Cl (configuration not stated),·,·,·,-7,·,·
CSc1nc(NCCN(C)C)c2sc3nc(-c4ccco4)c4c(c3c2n1)CCC4,·,·,·,83*,·,·
Cc1ccc(-c2nnn(CC(=O)N(CC3CCCO3)C(C(=O)NC3CCCC3)c3ccc(O)cc3)n2)o1 (configuration not stated),10*,-4,1,-1,-4,10
O=c1[nH]c(CSc2nc3ccccc3s2)nc2ccccc12,9.0*,·,·,8,·,-8
Cc1cc(C)c2c(N)c(-c3nc4ccccc4[nH]3)sc2n1,7,-2,1.1,-2,-10,-1
COC(=O)c1ccc(CSc2ncnc3c2nnn3-c2ccc(OC)cc2)o1,12*,-29,1,1,4,22
Nc1ccc(-n2nc3ccccc3n2)cc1,·,·,·,12,·,·
CC(C)(C)c1cc[n+](C2=C([O-])c3ccccc3C(=O)/C2=N\S(=O)(=O)c2cccs2)cc1,-1,·,·,54*,·,14
Cc1nn(-c2ccccc2)c(Cl)c1/C=N/NC(=O)c1ccc(CNc2ccccc2)o1,-1,-4,0.6,11,35,-1
O=C(N/N=C/c1ccc(O)c2ncccc12)c1cccc(Br)c1,-2,6,1,55*,2,19
Cc1ccccc1C(=O)NNC(=O)c1cccn1C,·,·,·,-4,·,·
C/C(=N/N=C/c1ccc(N(C)C)cc1)c1ccccc1,2,-2,0.2,56*,77*,18
Cc1ccc(OCC(=O)Oc2c(C)cccc2C)cc1C,·,·,·,18,·,·
Cc1ccc2nc(-c3ccc4c(c3)OCCO4)cc(C(=O)O)c2c1,-1,-1,0.3,42,74*,34
O=C1NC(=O)N(Cc2ccccc2)CC1Br (configuration not stated),·,·,·,-9,·,·
N/C(=N\OC(=O)CC1CCCCC1)c1ccncc1,-1,-5,0.8,-1,25,11
O/C(=C\c1nc2ccccc2[nH]1)c1cccs1,·,·,·,11,·,·
O=[N+]([O-])c1ccccc1Nc1nc(-c2cccnc2)cs1,·,·,·,2,·,·
SMILES,Wee1 stabilizer,PKD1 kinase inh,FLuc stim CS,TRAIL sens C8,FLuc inh counter,PPC-1+TRAIL kill
CC(C)c1ccc2[nH]c(O)c(N=NC(=O)c3cccc(S(=O)(=O)Nc4cccc(Cl)c4)c3)c2c1,11*,·,·,50*,·,6
CCc1ccc(-n2nc3cc(C)c(N)cc3n2)cc1,·,·,·,66*,·,·
O=C(CN1CCN(C(=O)c2ccco2)CC1)Nc1ccc(F)cc1F,·,·,·,0,·,·
COc1ccccc1C(=O)Nc1nc2ccccc2[nH]1,·,·,·,96*,·,·
Cc1cccc2nc(COc3ccc4ccccc4c3Br)cn12,11*,·,·,21,·,27
O=C(Nc1ccc2nc(-c3cccnc3)[nH]c2c1)C1CCCCC1,3,4,0.4,31,64*,35
CC(C)c1nnc(NC(=O)c2nc(S(=O)(=O)Cc3ccccc3)ncc2Cl)s1,·,·,·,94*,·,·
Cc1cc(C)c(S(=O)(=O)/N=C2\C=C(Nc3ccc(C(=O)O)cc3)C(=O)c3ccccc32)c(C)c1,·,·,·,58*,·,·
Cc1ccc2c(C(=O)CN3CCC(C(N)=O)CC3)c(C)[nH]c2c1,·,·,·,-9,·,·
CC1(C)Cc2c(sc3[nH]c(=S)[nH]c(=O)c23)CO1,-2,-2,1,-6,2,·
CCCn1c(=S)[nH]c2cc(C(=O)N3CCN(c4ccc(F)cc4)CC3)ccc2c1=O,·,·,·,13,·,·
Nc1ccc(-c2nc3ccccc3o2)cc1,·,·,·,20,·,·
CCOC(=O)N1CCN(C(=O)c2cc3c(s2)-c2ccc(Cl)cc2S(=O)(=O)C3)CC1,10*,2,1,-1,1,14
CCOC(=O)C/C(N)=N/NC(=O)c1ccc(Cl)cc1Cl,11*,-8,1.1,-4,-5,24
C(/C=C/c1ccccn1)=C\c1ccccc1,·,·,·,51*,·,·
Cc1cccc(/C(N)=N/OC(=O)CCC2CCCCC2)c1,2,-16,0.5,-3,54*,11
Cc1ccnc(NC(=O)c2ccc(C(=O)c3ccccc3)cc2)c1,·,·,·,69*,·,·
CCOC(=O)N1CCN(C(=O)C(=O)NN)CC1,0,-6,1,0,-1,-10
CCOc1ccc(C(=O)O/N=C(\N)c2ccccn2)cc1OCC,·,·,·,79*,·,·
CC(=O)c1ccc(OC(=O)Cc2cccc3ccccc23)cc1,·,·,·,-5,·,·
NC(=O)c1cc2ccc(O)cc2oc1=Nc1ccccc1,-2,-7,1,2,-3,8
N#Cc1c(/N=C/c2cccs2)sc2c1CCC2,-4,10,0.4,10,62*,21
COc1ccc(NC(=O)c2cccnn2)cc1,·,·,·,-19,·,·
O=C(NN=C1C2CC3CC(C2)CC1C3)c1cccs1,9.5*,0,1,-13,1,16
Cc1ccc(OCC(=O)N/N=C/c2cn(C)c3ccccc23)cc1,9.2*,·,·,3,·,-6
SMILES,Wee1 stabilizer,PKD1 kinase inh,FLuc stim CS,TRAIL sens C8,FLuc inh counter,PPC-1+TRAIL kill
O=Cc1ccc(C(=O)OCC(=O)NC(=O)Nc2ccccc2F)cc1,·,·,·,2,·,·
N#C/C(=C\c1ccccc1Br)C(=O)NC1CC1,·,·,·,-7,·,·
O=c1cc(C(F)(F)F)oc2c1ccc1ccccc12,2,-4,1,-19,-2,8
Cc1ccc(S(=O)(=O)N2C[C@@H](C)[C@]3(C2)[C@H](O)[C@H](OC(=O)NC2CC2)C[C@H]2C(=O)N(c4ccccc4)C(=O)[C@H]23)cc1,·,·,·,6,·,·
O=c1[nH]c2ccccc2nc1/C=C/c1ccccc1,-2,-1,0.4,34,60*,18
O=C(N=C1N=C2C=CC(Br)=CN2Cc2ccccc21)c1ccc([N+](=O)[O-])cc1[N+](=O)[O-],11*,·,·,19,·,-15
